{"source": "ChEMBL document CHEMBL1128250", "about": "“Structure-activity studies of 2,3,4,4a,5,9b-hexahydroindeno[1,2-c]pyridines as antispermatogenic agents for male contraception” (1995)", "key": {"[1]": {"test_system": "Mus musculus", "assay": "Tested for its effect on testes weight 3 days after single oral dose (90 mg/kg)", "format": "functional, Testis", "procedure,_shortened": "(§1)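 CD-1 outbred Swiss albino male mice, 5 per dose, single gavage on day 0 at 10 mL/kg. Vehicle was 0.15 M acetate buffer pH 5, ethanol/Tween-20/water (3:7:90), or 1% Tween-20 in water. CO2 euthanasia 72 h later. Testes weighed and histologically scored (spermatogenic index 0–6). Values are % reduction versus the assay's vehicle control. Positive control was 30 mg/kg of the parent compound. Significance by Dunnett's one-tailed t-test, p < 0.05.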"}, "[2]": {"test_system": "Mus musculus", "assay": "Tested for its effect on spermatogenic index 3 days after single oral dose (90 mg/kg),", "format": "functional", "procedure,_shortened": "as §1"}, "[3]": {"test_system": "Mus musculus", "assay": "Tested for its effect on testes weight 3 days after single oral dose (3 mg/kg)", "format": "functional, Testis", "procedure,_shortened": "(§2)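 Male CD-1 (ICR) mice, 7 weeks old on arrival, 5 per dose, single gavage of 10 mL/kg on day 0. Vehicle was 0.15 M acetate buffer pH 5, ethanol/Tween-20/water 3:7:90, or 1% Tween-20. Mice were killed with CO2 at 72 h and testes weighed and scored for spermatogenic index (0–6 scale). Results are % reduction versus the vehicle control. Dunnett's one-tailed t-test.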"}, "[4]": {"test_system": "Mus musculus", "assay": "Tested for its effect on spermatogenic index 3 days after single oral dose (10 mg/kg)", "format": "functional", "procedure,_shortened": "as §2"}, "[5]": {"test_system": "Mus musculus", "assay": "Tested for its effect on spermatogenic index 3 days after single oral dose (3 mg/kg),", "format": "functional", "procedure,_shortened": "as §2"}, "[6]": {"test_system": "Mus musculus", "assay": "Tested for its effect on spermatogenic index 3 days after single oral dose (30 mg/kg)", "format": "functional", "procedure,_shortened": "as §1"}, "[7]": {"test_system": "Mus musculus", "assay": "Tested for its effect on testes weight 3 days after single oral dose (30 mg/kg)", "format": "functional, Testis", "procedure,_shortened": "as §1"}, "[8]": {"test_system": "Mus musculus", "assay": "Tested for its effect on testes weight 3 days after single oral dose (10 mg/kg)", "format": "functional, Testis", "procedure,_shortened": "as §1"}, "[9]": {"test_system": "Mus musculus", "assay": "Tested for its effect on testes weight 3 days after single sub cutaneous dose (30 mg/kg)", "format": "functional, Testis", "procedure,_shortened": "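Single subcutaneous injection, 10 mL/kg, to male CD-1 mice (5 per dose) in ethanol/Tween-20/water (3:7:90, v/v/v) on day 0. Mice were killed at 72 h; testes were weighed and histology scored for spermatogenic index (0–6). Results are % reduction from the vehicle control, with a 30 mg/kg positive control group. Dunnett's one-tailed t-test.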"}, "[10]": {"test_system": "Mus musculus", "assay": "Tested for its effect on spermatogenic index 3 days after single oral dose (10 mg/kg),", "format": "functional", "procedure,_shortened": "as §1"}, "[11]": {"test_system": "Mus musculus", "assay": "Tested for its effect on spermatogenic index 3 days after single oral dose (90 mg/kg)", "format": "functional", "procedure,_shortened": "as §1"}}, "note": "Where “and” joins values, the source holds several entries; their conditions need not be identical. Equal values may be shown once.", "data": [{"compound": "CCN1CC[C@H]2[C@H](c3ccccc3C)c3cc(C)ccc3[C@H]2C1.Cl", "values": [{"measurement": "Reduction", "setting": "[1]", "result": 3, "unit": "%"}, {"measurement": "Reduction", "setting": "[2]", "result": -9, "unit": "%"}]}, {"compound": "CCN1CC[C@H]2[C@H](c3ccc(F)cc3)c3cc(C)ccc3[C@H]2C1.Cl", "values": [{"measurement": "Reduction", "setting": "[1]", "result": 5, "unit": "%"}, {"measurement": "Reduction", "setting": "[2]", "result": -5, "unit": "%"}]}, {"compound": "CCc1ccc2c(c1)[C@@H](c1ccc(C(=O)OC)cc1)[C@@H]1CCN(CC)C[C@H]21.Cl", "values": [{"measurement": "Reduction", "setting": "[3]", "result": -18, "unit": "%"}, {"measurement": "Reduction", "setting": "[4]", "result": -4, "unit": "%"}, {"measurement": "Reduction", "setting": "[5]", "result": 4, "unit": "%"}, {"measurement": "Reduction", "setting": "[6]", "result": 23, "unit": "%"}, {"measurement": "Reduction", "setting": "[7]", "result": 8, "unit": "%"}, {"measurement": "Reduction", "setting": "[8]", "result": 0, "unit": "%"}]}, {"compound": "CCN1CCC(=C(c2ccc(C)cc2)c2cccc(C)c2)CC1.Cl", "values": [{"measurement": "Reduction", "setting": "[1]", "result": -5, "unit": "%"}, {"measurement": "Reduction", "setting": "[2]", "result": 0, "unit": "%"}]}, {"compound": "CCN1CC[C@H]2[C@H](c3ccc(C#N)cc3)c3cc(C)ccc3[C@H]2C1.Cl", "values": [{"measurement": "Reduction", "setting": "[1]", "result": 13, "unit": "%"}, {"measurement": "Reduction", "setting": "[2]", "result": -4, "unit": "%"}]}, {"compound": "CCN1CCC(C(O)(c2ccc(C)cc2)c2ccc(C)cc2)CC1.Cl", "values": [{"measurement": "Reduction", "setting": "[1]", "result": -21, "unit": "%"}, {"measurement": "Reduction", "setting": "[2]", "result": 0, "unit": "%"}]}, {"compound": "CCN1CC[C@H]2[C@H](c3ccc(C=O)cc3)c3cc(C)ccc3[C@H]2C1.Cl", "values": [{"measurement": "Reduction", "setting": "[3]", "result": 7, "unit": "%"}, {"measurement": "Reduction", "setting": "[9]", "result": -4, "unit": "%"}, {"measurement": "Reduction", "setting": "[4]", "result": 2, "unit": "%"}, {"measurement": "Reduction", "setting": "[5]", "result": 0, "unit": "%"}, {"measurement": "Reduction", "setting": "[6]", "result": "31% and 30%"}, {"measurement": "Reduction", "setting": "[7]", "result": 7, "unit": "%"}, {"measurement": "Reduction", "setting": "[8]", "result": 6, "unit": "%"}]}, {"compound": "CCc1ccc2c(c1)[C@@H](c1ccc(C)cc1)[C@@H]1CCN(CC)C[C@H]21.Cl", "values": [{"measurement": "Reduction", "setting": "[3]", "result": 3, "unit": "%"}, {"measurement": "Reduction", "setting": "[4]", "result": 7, "unit": "%"}, {"measurement": "Reduction", "setting": "[5]", "result": -2, "unit": "%"}, {"measurement": "Reduction", "setting": "[6]", "result": 33, "unit": "%"}, {"measurement": "Reduction", "setting": "[7]", "result": 26, "unit": "%"}, {"measurement": "Reduction", "setting": "[8]", "result": 2, "unit": "%"}]}, {"compound": "Cc1ccc([C@@H]2c3cc(C)ccc3[C@H]3CN(C(C)C)CC[C@@H]23)cc1.Cl", "values": [{"measurement": "Reduction", "setting": "[10]", "result": 10, "unit": "%"}, {"measurement": "Reduction", "setting": "[11]", "result": 45, "unit": "%"}, {"measurement": "Reduction", "setting": "[6]", "result": 28, "unit": "%"}, {"measurement": "Reduction", "setting": "[7]", "result": 15, "unit": "%"}, {"measurement": "Reduction", "setting": "[1]", "result": 23, "unit": "%"}, {"measurement": "Reduction", "setting": "[8]", "result": 7, "unit": "%"}]}, {"compound": "CCN1CC[C@H]2[C@H](c3ccc(O)cc3)c3cc(C)ccc3[C@H]2C1.Cl", "values": [{"measurement": "Reduction", "setting": "[1]", "result": -1, "unit": "%"}, {"measurement": "Reduction", "setting": "[2]", "result": -5, "unit": "%"}]}, {"compound": "CCN1CC[C@H]2[C@H](c3ccccc3)c3cc(C)ccc3[C@H]2C1.Cl", "values": [{"measurement": "Reduction", "setting": "[1]", "result": -8, "unit": "%"}, {"measurement": "Reduction", "setting": "[2]", "result": -9, "unit": "%"}]}, {"compound": "CCN1CCC(C(c2ccc(C)cc2)c2cccc(C)c2)CC1.Cl", "note": "(stereo not given)", "values": [{"measurement": "Reduction", "setting": "[3]", "result": 2, "unit": "%"}, {"measurement": "Reduction", "setting": "[5]", "result": 2, "unit": "%"}, {"measurement": "Reduction", "setting": "[6]", "result": -5, "unit": "%"}, {"measurement": "Reduction", "setting": "[7]", "result": 9, "unit": "%"}]}, {"compound": "CCN1CC[C@H]2[C@H](c3cccc(C)c3)c3cc(C)ccc3[C@H]2C1.Cl", "values": [{"measurement": "Reduction", "setting": "[1]", "result": -11, "unit": "%"}, {"measurement": "Reduction", "setting": "[2]", "result": -9, "unit": "%"}]}, {"compound": "CCN1CC[C@H]2[C@H](c3ccccc3)c3ccccc3[C@H]2C1.Cl", "values": [{"measurement": "Reduction", "setting": "[1]", "result": -2, "unit": "%"}, {"measurement": "Reduction", "setting": "[2]", "result": 2, "unit": "%"}]}, {"compound": "CCN1CC[C@H]2[C@H](c3ccc(CO)cc3)c3cc(C)ccc3[C@H]2C1.Cl", "values": [{"measurement": "Reduction", "setting": "[9]", "result": 6, "unit": "%"}, {"measurement": "Reduction", "setting": "[4]", "result": 20, "unit": "%"}, {"measurement": "Reduction", "setting": "[6]", "result": 57, "unit": "%"}, {"measurement": "Reduction", "setting": "[7]", "result": 23, "unit": "%"}, {"measurement": "Reduction", "setting": "[1]", "result": 4, "unit": "%"}, {"measurement": "Reduction", "setting": "[8]", "result": 13, "unit": "%"}, {"measurement": "Reduction", "setting": "[2]", "result": -5, "unit": "%"}]}, {"compound": "CCCN1CC[C@H]2[C@H](c3ccc(C)cc3)c3cc(C)ccc3[C@H]2C1.Cl", "values": [{"measurement": "Reduction", "setting": "[1]", "result": 11, "unit": "%"}, {"measurement": "Reduction", "setting": "[2]", "result": 0, "unit": "%"}]}, {"compound": "CCN1CC[C@@H]2[C@@H](c3ccc(C)cc3)c3cc(C)ccc3[C@H]2C1.Cl", "values": [{"measurement": "Reduction", "setting": "[1]", "result": -18, "unit": "%"}, {"measurement": "Reduction", "setting": "[2]", "result": 0, "unit": "%"}]}, {"compound": "Cc1ccc([C@@H]2c3cc(C)ccc3[C@H]3CNCC[C@@H]23)cc1.Cl", "values": [{"measurement": "Reduction", "setting": "[1]", "result": -3, "unit": "%"}, {"measurement": "Reduction", "setting": "[2]", "result": -5, "unit": "%"}]}, {"compound": "CCN1CCC(C(O)c2ccc(C)cc2)C(c2ccc(C)cc2)C1.Cl", "note": "(stereo in doubt; 16a)", "values": [{"measurement": "Reduction", "setting": "[1]", "result": -9, "unit": "%"}]}, {"compound": "CCN1CCC(C(O)c2ccc(C)cc2)C(c2ccc(C)cc2)C1.Cl", "note": "(stereo in doubt; 16b)", "values": [{"measurement": "Reduction", "setting": "[1]", "result": 0, "unit": "%"}, {"measurement": "Reduction", "setting": "[2]", "result": 0, "unit": "%"}]}, {"compound": "CCN1CC[C@H]2[C@H](c3ccc(C(=O)O)cc3)c3cc(C)ccc3[C@H]2C1.Cl", "note": "(stereo in doubt; (l)-10k)", "values": [{"measurement": "Reduction", "setting": "[11]", "result": 0, "unit": "%"}, {"measurement": "Reduction", "setting": "[1]", "result": -7, "unit": "%"}]}]}
